Source: ChEMBL document CHEMBL1129668 (J Med Chem, 1996)
pKi: −log10 of the molar value.

Key:
[1] = target: Sodium-dependent dopamine transporter (Rattus norvegicus, UniProt P23977); experiment: In vitro binding affinity towards dopamine transporter in rat striatal membranes by […] displacement.; format: cell membranes, Striatum, Membrane
Method in brief: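 Crude membranes of rat corpus striatum in Tris-citrate buffer (pH 7.4) with Na+ and Mg2+ (4 mM). Six concentrations, duplicate; computer-fit IC50 converted to Ki via Cheng–Prusoff relation using radioligand K_d.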

[2] = target: Monoamine transporters; Norepininephrine & dopamine (Rattus norvegicus) (UniProt P23977+Q9WTR4); experiment: Selectivity for Dopamine and Norepinephrine transporters; format: protein assay
[3] = target: Monoamine transporters; serotonin & dopamine (Rattus norvegicus) (UniProt P31652+P23977); experiment: Selectivity for Dopamine and Serotonin transporters; format: protein assay
[4] = target: Norepinephrine transporter (Rattus norvegicus, UniProt Q9WTR4); experiment: In vitro binding affinity towards Norepinephrine transporter rat cerebral cortical homogenates by [3H]nisoxetine displacement.
Method in brief: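 Crude membrane fraction of rat frontoparietal cerebral cortex in 50 mM Tris-HCl (pH 7.4) with Na+, K+ (5 mM). Typically six concentrations in duplicate; curves computer-fit for IC50, converted to Ki = IC50/(1 + [L]/K_d).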

[5] = target: Sodium-dependent serotonin transporter (Rattus norvegicus, UniProt P31652); experiment: In vitro binding affinity towards serotonin transporter in rat cerebral cortical homogenates by [3H]paroxetine displacement.
Sequence of Sodium-dependent serotonin transporter (P31652 whole entry): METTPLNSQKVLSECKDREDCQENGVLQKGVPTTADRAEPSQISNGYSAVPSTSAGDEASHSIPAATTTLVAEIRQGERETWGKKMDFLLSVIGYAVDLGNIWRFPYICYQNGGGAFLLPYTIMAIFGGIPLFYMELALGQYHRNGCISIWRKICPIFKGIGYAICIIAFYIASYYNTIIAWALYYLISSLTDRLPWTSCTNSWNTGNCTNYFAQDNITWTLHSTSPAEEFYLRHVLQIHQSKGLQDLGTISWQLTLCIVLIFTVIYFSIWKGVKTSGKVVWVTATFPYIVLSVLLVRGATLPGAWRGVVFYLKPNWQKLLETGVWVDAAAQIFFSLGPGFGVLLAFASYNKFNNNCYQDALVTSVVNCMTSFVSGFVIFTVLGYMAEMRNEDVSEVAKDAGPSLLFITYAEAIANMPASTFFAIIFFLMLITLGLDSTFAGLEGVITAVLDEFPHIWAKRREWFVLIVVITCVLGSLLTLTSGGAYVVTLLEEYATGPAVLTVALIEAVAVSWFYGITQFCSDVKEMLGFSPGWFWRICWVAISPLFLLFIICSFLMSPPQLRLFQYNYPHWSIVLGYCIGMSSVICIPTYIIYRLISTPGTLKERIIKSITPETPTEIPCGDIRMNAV

Sequence of Sodium-dependent dopamine transporter (P23977 whole entry): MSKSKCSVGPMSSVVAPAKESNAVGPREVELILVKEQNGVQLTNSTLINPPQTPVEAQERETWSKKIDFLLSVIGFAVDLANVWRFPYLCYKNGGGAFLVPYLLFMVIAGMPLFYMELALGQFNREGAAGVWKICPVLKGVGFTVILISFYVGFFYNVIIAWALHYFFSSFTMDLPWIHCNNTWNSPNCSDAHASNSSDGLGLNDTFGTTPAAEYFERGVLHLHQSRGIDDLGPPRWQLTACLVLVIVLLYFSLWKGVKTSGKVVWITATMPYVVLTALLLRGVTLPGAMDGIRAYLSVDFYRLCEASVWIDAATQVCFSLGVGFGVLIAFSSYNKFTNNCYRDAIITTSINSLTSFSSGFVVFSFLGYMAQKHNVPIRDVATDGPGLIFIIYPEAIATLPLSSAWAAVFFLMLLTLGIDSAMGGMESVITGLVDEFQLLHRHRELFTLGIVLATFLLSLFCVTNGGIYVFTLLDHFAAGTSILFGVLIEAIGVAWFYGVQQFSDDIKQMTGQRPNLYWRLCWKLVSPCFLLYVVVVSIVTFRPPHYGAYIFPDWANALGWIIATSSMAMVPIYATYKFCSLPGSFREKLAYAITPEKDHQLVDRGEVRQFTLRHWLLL
Sequence of Monoamine transporters; serotonin & dopamine (Rattus norvegicus) (P23977 whole entry, looked up): as the sequence (P23977 whole entry) above
Sequence of Monoamine transporters; serotonin & dopamine (Rattus norvegicus) (P31652 whole entry, looked up): as the sequence (P31652 whole entry) above
Sequence of Norepinephrine transporter (Q9WTR4 whole entry): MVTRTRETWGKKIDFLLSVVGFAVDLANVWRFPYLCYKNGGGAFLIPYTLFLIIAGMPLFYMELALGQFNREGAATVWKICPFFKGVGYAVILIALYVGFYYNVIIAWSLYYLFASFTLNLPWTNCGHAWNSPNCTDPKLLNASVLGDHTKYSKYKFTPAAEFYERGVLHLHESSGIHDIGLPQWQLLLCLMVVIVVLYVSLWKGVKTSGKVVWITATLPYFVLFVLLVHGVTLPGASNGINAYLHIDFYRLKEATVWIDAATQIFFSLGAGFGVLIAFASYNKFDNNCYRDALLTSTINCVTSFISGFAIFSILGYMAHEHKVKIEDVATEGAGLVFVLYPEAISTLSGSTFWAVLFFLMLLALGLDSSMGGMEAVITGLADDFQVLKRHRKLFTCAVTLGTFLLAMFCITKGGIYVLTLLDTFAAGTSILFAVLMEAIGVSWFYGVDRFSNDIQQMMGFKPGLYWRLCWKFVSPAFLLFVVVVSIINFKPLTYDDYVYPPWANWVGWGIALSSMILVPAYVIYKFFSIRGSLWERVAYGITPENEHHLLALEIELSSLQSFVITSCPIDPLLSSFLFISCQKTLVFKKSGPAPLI

Row | Structure (SMILES) | pKi [1] | Selectivity [2] | Selectivity [3] | pKi [4] | pKi [5]
1 | COC(=O)C1C(c2ccc(I)cc2)CC2CCC1N2CC(OC)OC (stereo unspecified) | 8.17 | 16.2 | 0.249 | 6.96 | 8.77
2 | COC(=O)C1C(c2ccc(I)cc2)CC2CCC1N2CC(F)F (stereo unspecified) | 7.82 | > 330 | 0.636 | < 5.30 | 8.02
3 | COC(=O)[C@@H]1C2CCC(C[C@@H]1c1ccc(I)cc1)N2CCCN1C(=O)c2ccccc2C1=O (stereo partly specified) | 8.04 | 8.1 | 0.065 | 7.13 | 9.23
4 | COC(=O)C1C(c2ccc(I)cc2)CC2CCC1N2CCCCl (stereo unspecified) | 8.51 | 31 | 0.1 | 7.02 | 9.49
5 | COC(=O)C1C(c2ccc(I)cc2)CC2CCC1N2CCCF (stereo unspecified) | 8.46 | 18 | 0.032 | 7.20 | 9.96
6 | COC(=O)C1C(c2ccc(I)cc2)CC2CCC1N2C(=O)C(C)C (stereo unspecified) | 5.68 | > 4.8 | 0.049 | < 5.00 | 6.99
7 | COC(=O)[C@@H]1C2CCC(C[C@@H]1c1ccc(I)cc1)N2CC(=O)N(C)C (stereo partly specified) | 7.91 | 42.8 | 0.524 | 6.28 | 8.19
8 | COC(=O)[C@H]1[C@@H](c2ccc(F)cc2)C[C@H]2CC[C@H]1N2C |  |  |  | 6.20 | 6.74
9 | COC(=O)C1C(c2ccc(I)cc2)CC2CCC1N2CCCOS(C)(=O)=O (stereo unspecified) | 7.44 | 138 | 0.477 | 5.30 | 7.76
10 | COC(=O)C1C(c2ccc(I)cc2)CC2CCC1N2CCCBr (stereo unspecified) | 8.59 | 64.1 | 0.137 | 6.79 | 9.46
11 | COC(=O)C1C(c2ccc(I)cc2)CC2CCC1N2CCCO (stereo unspecified) | 8.27 | 40.3 | 0.463 | 6.66 | 8.60
12 | COC(=O)CN1C2CCC1C(C(=O)OC)C(c1ccc(I)cc1)C2 (stereo unspecified) | 7.92 | 2.5 | 0.068 | 7.54 | 9.09
13 | COC(=O)C1C(c2ccc(I)cc2)CC2CCC1N2C (stereo unspecified) | 8.85 | 2 | 0.32 | 8.55 | 
14 | COC(=O)C1C(c2ccc(I)cc2)CC2CCC1N2CCCI (stereo unspecified) | 7.41 | 129 | 0.227 | 5.30 | 8.05
15 | CC(C)OC(=O)C1C(c2ccc(I)cc2)CC2CCC1N2CCF (stereo unspecified) | 8.36 | > 2300 | 4.9 | < 5.00 | 7.66
16 | CC(C)OC(=O)C1C(c2ccc(I)cc2)CC2CCC1N2CCCF (stereo unspecified) | 8.92 | 8300 | 40.6 | 5.00 | 7.31
17 | COC(=O)C1C(c2ccc(I)cc2)CC2CCC1N2CCF (stereo unspecified) | 8.40 | 23.2 | 0.035 | 7.03 | 9.85
18 | COC(=O)C1C(c2ccc(I)cc2)CC2CCC1N2CC1CC1 (stereo unspecified) | 8.37 | 45.6 | 0.302 | 6.70 | 8.89
